Among the data in ChEMBL document CHEMBL4190213, “Naphthoquinones of Sinningia reitzii and Anti-inflammatory/Antinociceptive Activities of 8-Hydroxydehydrodunnione” (J Nat Prod, 2017) are Activity and inhibition values, retold here.

Series [1] relates to Mus musculus. Description: Antinociceptive activity in PGE2-induced Swiss mouse model of mechanical hyperalgesia at 320 ng/paw administered as intraplantar injection pretreated for 15 mins followed by PGE2 challenge after 3 hrs by Von Frey filament assay. The format is functional, organism-based. The procedure, abridged:
(§1)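 Male Swiss mice received intraplantar pretreatment, vehicle 20 μL of 0.1% Tween 20. After 15 min the right paw was injected with PGE2 (100 ng/paw), dopamine (3 μg/paw) or dbcAMP (5 μg/paw). The 50% mechanical withdrawal threshold was measured by von Frey filaments, up-and-down method, before injection and 3 h after the stimulus; mean ± SEM, 5−8 animals.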

Series [2] relates to Mus musculus. Put plainly: Antinociceptive activity in dibutyryl cyclic AMP-induced Swiss mouse model of mechanical hyperalgesia at 320 ng/paw administered as intraplantar injection pretreated for 15 mins followed by dibutyryl cyclic AMP challenge after 3 hrs by Von Frey filament assay. The format is functional, organism-based. The procedure, abridged:
as §1

The test system of series [3] is Mus musculus. Put plainly: Antinociceptive activity in dopamine-induced Swiss mouse model of mechanical hyperalgesia at 320 ng/paw administered as intraplantar injection pretreated for 15 mins followed by dopamine challenge after 3 hrs by Von Frey filament assay. It counts as functional, organism-based. The procedure, abridged: as §1
Series [4] relates to Mus musculus. Description: Toxicity in Swiss mouse assessed as motor impairment at 5 mg/kg, sc incubated for 15 mins measured for 180 secs by rotarod test. It counts as organism-based. As to conditions: in vivo, 0.05 h. The procedure, abridged: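 Male Swiss mice (25−35 g) were preselected for staying at least 60 s on a Rotarod at 22 rpm (one of three trials). Diazepam was given at 5.0 mg/kg s.c. as the positive control. Local intraplantar treatments (15 pg/paw, or 20 μL vehicle of 0.1% Tween 20) were tested 3 h later. The Rotarod task lasted 180 s, n = 6.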

Series [5] has as its system Mus musculus. Put plainly: Antinociceptive activity in carrageenan-induced Swiss mouse model of mechanical hyperalgesia administered as intraplantar injection pretreated for 15 mins followed by carrageenan challenge after 3 hrs by Von Frey filament assay. It counts as functional, organism-based. The procedure, abridged: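 Male Swiss mice were acclimatized 1 h on a wire mesh platform and given a basal von Frey up-and-down test (six measurements, 50% withdrawal threshold). Intraplantar treatment followed, 5−50 pg into the right paw, vehicle 0.1% Tween 20 in saline, 20 μL. After 15 min, carrageenan 300 μg/paw in 20 μL went into the right hindpaw. The threshold was remeasured at 3 h; mean ± SEM, 5−8 animals.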

For series [6], the system named is Mus musculus. Description: Antinociceptive activity in dopamine-induced Swiss mouse model of mechanical hyperalgesia at 15 pg/paw administered as intraplantar injection pretreated for 15 mins followed by dopamine challenge after 3 hrs by Von Frey filament assay. It counts as functional, organism-based. The procedure, abridged:
as §1

The subject of series [7] is Mus musculus. Put plainly: Antinociceptive activity in dibutyryl cyclic AMP-induced Swiss mouse model of mechanical hyperalgesia at 15 pg/paw administered as intraplantar injection pretreated for 15 mins followed by dibutyryl cyclic AMP challenge after 3 hrs by Von Frey filament assay. It counts as functional, organism-based. The procedure, abridged: as §1
The subject of series [8] is Mus musculus. Put plainly: Toxicity in Swiss mouse assessed as motor impairment at 15 pg/paw administered as intraplantar injection incubated for 3 hrs measured for 180 secs by rotarod test. As to conditions: in vivo, other. The format is organism-based. The procedure, abridged: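 Male Swiss mice were preselected for staying at least 60 s on a Rotarod at 22 rpm (one of three trials). They received intraplantar treatment (vehicle 20 μL of 0.1% Tween 20) and were tested on the Rotarod 3 h later for 180 s; mean ± SEM, n = 6.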

Series [9] is filed under the species Mus musculus. Description: Antinociceptive activity in Swiss mouse assessed as increase in thermal-stimulus induced paw withdrawal or licking latency at 15 pg/paw after 3 hrs by hot plate method. The format is functional, organism-based. The procedure, abridged: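 Male Swiss mice were preselected for a basal latency of 7−15 s on a 55 °C metal platform. They then received intraplantar treatment (vehicle 20 μL of 0.1% Tween 20) and were re-exposed at 3 h. The end point was paw withdrawal or licking, cutoff 30 s. Data are %MPE = (post − basal)/(cutoff − basal) × 100; mean ± SEM, n = 6.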

For series [10], the system named is Mus musculus. Put plainly: Antiinflammatory activity in Swiss mouse assessed as inhibition of carrageenan-induced paw edema administered as intraplantar injection pretreated for 1 hr followed by carrageenan challenge measured after 1 to 4 hrs. The format is functional, organism-based. The procedure, abridged: (§2)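 Male Swiss mice, 25−35 g, given an intraplantar pretreatment in 0.1% Tween 20 vehicle. The right hind paw then received carrageenan, 300 μg in 50 μL sterile 0.9% saline, given subcutaneously; the contralateral paw received saline only. Paw thickness was read by digital micrometer 1 h before and 1, 2 and 4 h after carrageenan. The result is the thickness difference in μm; mean ± SEM, 5−8 animals.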

Series [11] relates to Mus musculus. Description: Antinociceptive activity in PGE2-induced Swiss mouse model of mechanical hyperalgesia at 15 pg/paw administered as intraplantar injection pretreated for 15 mins followed by PGE2 challenge after 3 hrs by Von Frey filament assay. It counts as functional, organism-based. The procedure, abridged: as §1
Series [12] concerns Mus musculus. Put plainly: Antiinflammatory activity in Swiss mouse assessed as inhibition of carrageenan-induced paw edema 30 ng/paw administered as intraplantar injection pretreated for 1 hr followed by carrageenan challenge measured after 1 to 4 hrs. The format is functional, organism-based. The procedure, abridged:
as §2

Calls of active or inactive are those of the source.

For `Cc1c(N(C)CS(=O)(=O)O)c(=O)n(-c2ccccc2)n1C`, the outcome in the series on Mus musculus [1], in the series on Mus musculus [2] and with Mus musculus [3] was Active.
As to `CN1C(=O)CN=C(c2ccccc2)c2cc(Cl)ccc21` [DIAZEPAM], in the series with Mus musculus [4], the Activity result is “Toxic”.
`C=C1OC2=C(C(=O)C(=O)c3c(O)cccc32)C1(C)C`: the values for the Activity entry with Mus musculus [5] and in the series on Mus musculus [8] were “Dose-dependent effect” and “Non-Toxic”, respectively. Besides, the result with Mus musculus [6] and in the series with Mus musculus [11] was Active. The outcome with Mus musculus [7] and in the series listed under Mus musculus [9] was inactive. Also, in the series with Mus musculus [10], the inhibition entry was “Dose-dependent effect”.
Take `C[C@@H]1C[C@H]2[C@@H]3CCC4=CC(=O)C=C[C@]4(C)[C@@]3(F)[C@@H](O)C[C@]2(C)[C@@]1(O)C(=O)CO`: the inhibition result in the series with Mus musculus [12] was “Active”.
